From ChEMBL document CHEMBL1275524, “Activities of antifungal agents against yeasts and filamentous fungi: assessment according to the methodology of the European Committee on Antimicrobial Susceptibility Testing” (2008)
Converted amounts (≈) assume the structure as drawn.

Assays:
Nakaseomyces glabratus [1] = test: Antifungal activity against Candida glabrata; assay type: functional
Procedure, shortened: (§1)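 Broth microdilution in flat-bottom plates in RPMI 1640 with 2% glucose; inoculum 0.5 × 105 to 2.5 × 10^5 CFU/ml. MICs were read spectrophotometrically at 24 h. AMB endpoint: ≥90% growth reduction vs drug-free control well. Azole and CPF endpoint: 50% reduction in optical density. MFC was taken as the lowest concentration giving 99% killing.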

Absidia [2] = test: Antifungal activity against Absidia species; assay type: functional
Sporothrix schenckii = test: Antifungal activity against Sporothrix schenckii by EUCAST method; assay type: functional
Procedure, shortened: (§2)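 Broth microdilution following the EUCAST reference procedure for spore-forming moulds, in flat-bottom plates with RPMI 1640 plus 2% glucose. Inoculum was 2 × 10^5 to 5 × 10^5 CFU/ml. MICs were read visually at 24 and 48 h as 100% growth reduction versus a drug-free control for polyenes and azoles. MEC was used for caspofungin. Tests were run in duplicate and repeated twice.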

Candida tropicalis [3] = test: Antifungal activity against Candida tropicalis by EUCAST method; assay type: functional; procedure, shortened: as §1
Aspergillus flavus [4] = test: Antifungal activity against Aspergillus flavus by EUCAST method; assay type: functional
[5] = Antifungal activity against Cryptococcus neoformans var. neoformans by EUCAST method; assay type: functional; settings: Cryptococcus deneoformans
Procedure, shortened: (§3)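 EUCAST yeast microdilution, modified for nonfermentative yeasts: plates were sealed and agitated at 350 rpm and 30°C for 48 h.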

Rhizopus = test: Antifungal activity against Rhizopus species; assay type: functional; procedure, shortened: as §2
Cunninghamella [6] = test: Antifungal activity against Cunninghamella species; assay type: functional
Absidia [7] = test: Antifungal activity against Absidia species by EUCAST method; assay type: functional
Penicillium sp. = test: Antifungal activity against Penicillium species; assay type: functional
Aspergillus flavus [8] = test: Antifungal activity against Aspergillus flavus; assay type: functional
Trichosporon asahii = test: Antifungal activity against Trichosporon asahii by EUCAST method; assay type: functional
Procedure, shortened: (§4)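 Nonfermentative yeasts were tested by the EUCAST microdilution recommendations with one change: plates were sealed and agitated at 350 rpm and 30°C for 48 h.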

Pichia kudriavzevii [9] = test: Antifungal activity against Candida krusei by EUCAST method; assay type: functional; procedure, shortened: as §1
Pichia kudriavzevii [10] = test: Antifungal activity against Candida krusei; assay type: functional
Procedure, shortened: (§5)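 EUCAST broth microdilution for yeasts in flat-bottom plates, RPMI 1640 with 2% glucose, inoculum 0.5 × 105 to 2.5 × 10^5 CFU/ml. […] MFC is the lowest concentration giving 99% killing.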

Fusarium oxysporum = test: Antifungal activity against Fusarium oxysporum; assay type: functional
Mucor hiemalis [11] = test: Antifungal activity against Mucor hiemalis; assay type: functional
Mucor hiemalis [12] = test: Antifungal activity against Mucor hiemalis by EUCAST method; assay type: functional
[13] = Antifungal activity against Cryptococcus neoformans var. neoformans; assay type: functional; settings: Cryptococcus deneoformans; procedure, shortened: as §3
Rhizopus arrhizus = test: Antifungal activity against Rhizopus oryzae by EUCAST method; assay type: functional; procedure, shortened: as §2
Candida parapsilosis = test: Antifungal activity against Candida parapsilosis; assay type: functional; settings: Lodderomyces parapsilosis; procedure, shortened: as §1
Mucor = test: Antifungal activity against Mucor species by EUCAST method; assay type: functional
Clavispora lusitaniae [14] = test: Antifungal activity against Candida lusitaniae by EUCAST method; assay type: functional; procedure, shortened: as §1
Cunninghamella [15] = test: Antifungal activity against Cunninghamella species by EUCAST method; assay type: functional
Candida tropicalis [16] = test: Antifungal activity against Candida tropicalis; assay type: functional; procedure, shortened: as §1
Trichosporon inkin = test: Antifungal activity against Trichosporon inkin; assay type: functional; procedure, shortened: as §4
Aspergillus niger [17] = test: Antifungal activity against Aspergillus niger by EUCAST method; assay type: functional
Nakaseomyces glabratus [18] = test: Antifungal activity against Candida glabrata by EUCAST method; assay type: functional; procedure, shortened: as §1
Clavispora lusitaniae [19] = test: Antifungal activity against Candida lusitaniae; assay type: functional; procedure, shortened: as §1
Aspergillus fumigatus = test: Antifungal activity against Aspergillus fumigatus; assay type: functional
Cryptococcus gattii = test: Antifungal activity against Cryptococcus neoformans var. gattii; assay type: functional, Cryptococcus bacillisporus; procedure, shortened: as §3
Talaromyces marneffei = test: Antifungal activity against Penicillium marneffei by EUCAST method; assay type: functional
Saccharomyces cerevisiae [20] = test: Antifungal activity against Saccharomyces cerevisiae; assay type: functional
Procedure, shortened: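 Broth microdilution following EUCAST for fermentative yeasts, in flat-bottom plates with RPMI 1640 plus 2% glucose. Inoculum was 0.5 × 10^5 to 2.5 × 10^5 CFU/ml. End points were read spectrophotometrically at 24 h: ≥90% growth reduction versus a drug-free control for amphotericin B, and 50% OD reduction for azoles and caspofungin. MFC was the lowest concentration giving 99% killing.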

Aspergillus niger [21] = test: Antifungal activity against Aspergillus niger; assay type: functional
Geotrichum candidum = test: Antifungal activity against Geotrichum candidum; assay type: functional
Saccharomyces cerevisiae [22] = test: Antifungal activity against Saccharomyces cerevisiae by EUCAST method; assay type: functional; procedure, shortened: as §5
Curvularia australiensis = test: Antifungal activity against Bipolaris australiensis; assay type: functional
Procedure, shortened: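 Dematiaceous fungi were tested by the EUCAST spore-forming mold reference procedure: flat-bottom microdilution plates, RPMI 1640 plus 2% glucose, inoculum 2 × 105 to 5 × 10^5 CFU/ml. Endpoints were read visually at 24 and 48 h. Polyenes and azoles: 100% growth reduction vs drug-free control. CPF: minimum effective concentration. Run in duplicate and repeated twice.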

SMILES: CC[C@@H]([C@H](C)O)n1ncn(-c2ccc(N3CCN(c4ccc(OC[C@@H]5CO[C@@](Cn6cncn6)(c6ccc(F)cc6F)C5)cc4)CC3)cc2)c1=O [POSACONAZOLE]
- MFC (Nakaseomyces glabratus [1]): > 4 mg/L
- MFC (Absidia [2]): 0.5 mg/L (≈ 0.713 µM)
- MIC (Sporothrix schenckii): 0.25 mg/L (≈ 0.357 µM)
- MIC (Candida tropicalis [3]): 0.12 mg/L (≈ 0.171 µM)
- MIC (Aspergillus flavus [4]): 0.21 mg/L (≈ 0.3 µM)
- MIC [5]: 0.14 mg/L (≈ 0.2 µM)
- MFC (Rhizopus): > 2 mg/L
- MFC (Cunninghamella [6]): 2 mg/L (≈ 2.85 µM)
- MIC (Absidia [7]): 0.33 mg/L (≈ 0.471 µM)
- MFC (Penicillium sp.): 0.5 mg/L (≈ 0.713 µM)
- MFC (Aspergillus flavus [8]): 0.5 mg/L (≈ 0.713 µM)
- MIC (Trichosporon asahii): 6 mg/L (≈ 8.56 µM)
- MIC (Pichia kudriavzevii [9]): 0.68 mg/L (≈ 0.97 µM)
- MFC (Pichia kudriavzevii [10]): 0.5 mg/L (≈ 0.713 µM)
- MFC (Fusarium oxysporum): 0.25 mg/L (≈ 0.357 µM)
- MFC (Mucor hiemalis [11]): 2 mg/L (≈ 2.85 µM)
- MIC (Mucor hiemalis [12]): 1.33 mg/L (≈ 1.9 µM)
- MFC [13]: 0.125 mg/L (≈ 0.178 µM)
- MIC (Rhizopus arrhizus): 1.89 mg/L (≈ 2.7 µM)
- MFC (Candida parapsilosis): 0.06 mg/L (≈ 0.0856 µM)
- MIC (Mucor): 0.72 mg/L (≈ 1.03 µM)
- MIC (Clavispora lusitaniae [14]): 0.06 mg/L (≈ 0.0856 µM)
- MIC (Cunninghamella [15]): 2 mg/L (≈ 2.85 µM)
- MFC (Candida tropicalis [16]): > 0.12 mg/L
- MFC (Trichosporon inkin): 0.5 mg/L (≈ 0.713 µM)
- MIC (Aspergillus niger [17]): 0.26 mg/L (≈ 0.371 µM)
- MIC (Nakaseomyces glabratus [18]): 1.58 mg/L (≈ 2.25 µM)
- MFC (Clavispora lusitaniae [19]): 0.06 mg/L (≈ 0.0856 µM)
- MFC (Aspergillus fumigatus): 0.5 mg/L (≈ 0.713 µM)
- MFC (Cryptococcus gattii): 0.125 mg/L (≈ 0.178 µM)
- MIC (Talaromyces marneffei): 0.06 mg/L (≈ 0.0856 µM)
- MFC (Saccharomyces cerevisiae [20]): > 4 mg/L
- MFC (Aspergillus niger [21]): 1 mg/L (≈ 1.43 µM)
- MFC (Geotrichum candidum): > 8 mg/L
- MIC (Saccharomyces cerevisiae [22]): 0.66 mg/L (≈ 0.942 µM)
- MFC (Curvularia australiensis): 0.125 mg/L (≈ 0.178 µM)
